In ChEMBL document CHEMBL5678798 (Clin Cancer Res, 2009):
The source made the active and inactive calls. No cut-off for these calls is given here.

How the values were obtained:
[1] = biological target: Mitogen-activated protein kinase 10 (Homo sapiens, UniProt P53779); assay: Inhibition of JNK3 (unknown origin)
[2] = Inhibition of p70S6K (unknown origin); set-up: species or system Homo sapiens
[3] = biological target: Fibroblast growth factor receptor 4 (Homo sapiens) (UniProt P22455); assay: Inhibition of N-terminal His6-tagged recombinant human FGFR4 (442 to 755 residues) expressed in baculovirus infected Sf21 cells at 0.3 uM by filter binding assay relative to control
[4] = biological target: Epidermal growth factor receptor (Homo sapiens, UniProt P00533); assay: Inhibition of EGFR (unknown origin)
[5] = Antiproliferative activity against human SUPM2 cells assessed as reduction in cell viability after 72 hrs by CellTiter-Glo assay; type: functional, cell-based; details: SUP-M2, 72 h
In short: (§1)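 Cells seeded in 96-well plates, left overnight at 37°C, then exposed to a range of test concentrations for 72 h. Viability read by CellTiter-Glo luminescence; IC50 from four-parameter curve fit. Lines kept at 37°C, 5% CO2, in recommended growth medium.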

[6] = biological target: Protein kinase C theta type (Homo sapiens, UniProt Q04759); assay: Inhibition of PKCtheta (unknown origin)
[7] = biological target: Serine/threonine-protein kinase PAK 1 (Homo sapiens, UniProt Q13153); assay: Inhibition of PAK1 (unknown origin)
[8] = biological target: Phosphatidylinositol 4,5-bisphosphate 3-kinase catalytic subunit delta isoform (Homo sapiens, UniProt O00329); assay: Inhibition of PI3Kdelta (unknown origin)
[9] = biological target: Tyrosine-protein kinase ZAP-70 (Homo sapiens, UniProt P43403); assay: Inhibition of ZAP70 (unknown origin)
[10] = biological target: Receptor tyrosine-protein kinase erbB-2 (Homo sapiens, UniProt P04626); assay: Inhibition of ErbB2 (unknown origin)
[11] = Antiproliferative activity against human SR-786 cells assessed as reduction in cell viability after 72 hrs by CellTiter-Glo assay; type: functional, cell-based; details: SR-786, 72 h; in short: as §1
[12] = system: COLO 205; assay: Induction of cell cycle arrest in human COLO 205 cells assessed as cells accumulation at G1 phase at 1 umol/L incubated for 48 hrs by propidium iodide staining based flow cytometric analysis (reference value: 65%); type: functional; details: dose 1 µmol/L, at 1 µM
In short: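 COLO 205, MCF-7 or NCI-H929 cells seeded in 96-well plates overnight at 37°C, then exposed to DMSO or increasing compound concentrations for 24 or 48 h. Fixed and stained with propidium iodide (Vindelov method), then analysed by flow cytometry for sub-G1, G1, S and G2-M fractions. Experiment repeated twice.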

[13] = biological target: Aurora kinase A (Homo sapiens, UniProt O14965); assay: Inhibition of Aurora A (unknown origin)
In short: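 In-house kinase panel assay with conditions developed and optimized for this kinase. Aurora A was assayed in the presence of its accessory protein TPX2. IC50 was determined.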

[14] = biological target: Tyrosine-protein kinase Fyn (Homo sapiens, UniProt P06241); assay: Inhibition of FYN (unknown origin)
[15] = biological target: PI3K p110 alpha/p85 alpha (Mus musculus) (UniProt P26450+P42337); assay: Inhibition of recombinant mouse N-terminal 6His-tagged full length P110alpha/full length mouse p85alpha expressed in baculovirus infected Sf21 cells at 0.3 uM by filter binding assay relative to control
[16] = Antitumor activity against mouse NIH-3T3/LISN cells implanted in nu/nu CD-1 mouse assessed as reduction in tumor growth at 30 mg/kg, po administered twice daily for 21 days relative to control; type: functional; details: 504 h, time 21 day, read-out: TGI
In short: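 Exponentially growing cells implanted s.c. in the right flank of 8–10-wk-old female athymic nu/nu CD-1 mice. At 150–200 mm3, block-randomized by tumor size into groups of eight. Oral dosing once or twice daily for 21 d; vehicle 20% sulfobutylether-β-cyclodextrin, pH 3.5. Calipers twice weekly; volume = length×width²/2. Growth inhibition = 100×[1 − treated growth/vehicle growth].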

[17] = Cytotoxicity against HUVEC cells assessed as reduction in cell viability after 72 hrs by CellTiter-Glo assay; type: toxicity, cell-based; details: human; in short: as §1
[18] = In vivo inhibition of IGF1R in mouse NIH-3T3/LISN cells xenografted in IGF1-stimulated nu/nu CD-1 mouse assessed as reduction in IGF1R phosphorylation at 3.5 umol/L blood compound concentration pretreated for 4 hrs followed by IGF1 stimulation and measured after 10 min by […] relative to control; type: functional; details: dose 3.5 µmol/L; time 250 min; 4.167 h; at 3.5 µM
In short: (§2)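 Female nu/nu CD-1 mice, three per group, bearing ~500 mm3 tumors, given one oral dose of compound or vehicle. At 4 h, 10 µg hIGF-I i.v. via tail vein; saline controls. Tumor and blood taken 10 min later. Tumor lysates in RIPA captured on anti-IGF-IR plates and probed with europium anti-phosphotyrosine. Phospho/total IGF-IR expressed as % of ligand-stimulated control. Blood levels by LC-MS/MS.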

[19] = biological target: cGMP-dependent protein kinase 1 (Homo sapiens) (UniProt Q13976); assay: Inhibition of N-terminal 6His-tagged recombinant full-length human PKG1beta expressed in baculovirus infected Sf21 cells at 3 uM by filter binding assay relative to control
In short: (§3)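 KinaseProfiler panel of 233 kinases: radiometric filter-binding activity assays with compound at 0.3 or 3 µmol/L. Read-out is percent inhibition.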

[20] = biological target: Fibroblast growth factor receptor 2 (Homo sapiens) (UniProt P21802); assay: Inhibition of N-terminal, His6-tagged recombinant human FGFR2 (456 to 765 residues) expressed in baculovirus infected Sf21 cells at 0.3 uM by filter binding assay relative to control
[21] = biological target: Insulin receptor (Mus musculus) (UniProt P15208); details: CD-1, dose 30.0 mg/kg, route po, time 2-24 hrs
[22] = Toxicity in nu/nu CD-1 mouse implanted with mouse NIH-3T3/LISN cells assessed as reduction in body weight at 30 mg/kg, po for 21 days; type: organism-based; details: in vivo, 504 h, time 21 day
[23] = biological target: Serine/threonine-protein kinase Nek11 (Homo sapiens) (UniProt Q8NG66); assay: Inhibition of 6His-tagged recombinant human full-length NEK11 expressed in baculovirus infected Sf21 cells at 0.3 uM by filter binding assay relative to control; in short: as §3
[24] = system: COLO 205; assay: In vivo inhibition of IGF1R in human COLO 205 cells xenografted in IGF1-stimulated po dosed nu/nu CD-1 mouse assessed as reduction in IGF1R phosphorylation pretreated for 4 hrs followed by IGF1 stimulation and measured after 15 min by radioimmunoprecipitation assay; type: functional, organism-based; details: dose 1-60 mg/kg, time 4.17 hrs, in the assay text read “measured after 10 min” for “measured after 15 min”; in short: as §2
[25] = Inhibition of N-terminal His6-tagged recombinant full-length human CDK5/N-terminal GST-tagged recombinant full-length human p35 expressed in baculovirus infected Sf21 cells at 0.3 uM by filter binding assay relative to control; details: condition cancer
In short: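 Outsourced single-concentration screen in a commercial panel of 233 protein kinases, run as radiometric filter-binding activity assays. Test agent was tested at 0.3 or 3 µmol/L, as given in each line, from a 10 mmol/L DMSO stock. Activity is expressed as percent inhibition relative to control.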

Protein kinase C theta type, sequence (Q04759 whole entry): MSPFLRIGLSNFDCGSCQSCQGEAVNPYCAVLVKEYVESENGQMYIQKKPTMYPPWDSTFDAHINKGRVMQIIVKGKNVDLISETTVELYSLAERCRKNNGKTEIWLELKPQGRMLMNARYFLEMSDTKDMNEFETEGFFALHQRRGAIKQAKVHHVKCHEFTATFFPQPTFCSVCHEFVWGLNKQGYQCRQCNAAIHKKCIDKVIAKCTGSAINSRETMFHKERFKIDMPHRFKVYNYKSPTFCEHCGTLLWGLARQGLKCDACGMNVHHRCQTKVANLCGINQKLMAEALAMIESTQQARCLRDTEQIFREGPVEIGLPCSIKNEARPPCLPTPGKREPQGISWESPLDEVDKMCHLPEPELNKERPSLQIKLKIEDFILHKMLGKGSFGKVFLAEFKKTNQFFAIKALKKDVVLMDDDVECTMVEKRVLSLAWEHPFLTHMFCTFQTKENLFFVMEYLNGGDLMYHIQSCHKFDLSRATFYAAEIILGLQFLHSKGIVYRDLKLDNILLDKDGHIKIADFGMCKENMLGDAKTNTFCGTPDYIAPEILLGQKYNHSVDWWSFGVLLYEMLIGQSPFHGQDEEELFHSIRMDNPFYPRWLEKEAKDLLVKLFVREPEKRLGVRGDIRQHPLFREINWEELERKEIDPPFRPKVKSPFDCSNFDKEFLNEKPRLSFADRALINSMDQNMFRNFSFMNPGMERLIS
Tyrosine-protein kinase ZAP-70, sequence (P43403 whole entry): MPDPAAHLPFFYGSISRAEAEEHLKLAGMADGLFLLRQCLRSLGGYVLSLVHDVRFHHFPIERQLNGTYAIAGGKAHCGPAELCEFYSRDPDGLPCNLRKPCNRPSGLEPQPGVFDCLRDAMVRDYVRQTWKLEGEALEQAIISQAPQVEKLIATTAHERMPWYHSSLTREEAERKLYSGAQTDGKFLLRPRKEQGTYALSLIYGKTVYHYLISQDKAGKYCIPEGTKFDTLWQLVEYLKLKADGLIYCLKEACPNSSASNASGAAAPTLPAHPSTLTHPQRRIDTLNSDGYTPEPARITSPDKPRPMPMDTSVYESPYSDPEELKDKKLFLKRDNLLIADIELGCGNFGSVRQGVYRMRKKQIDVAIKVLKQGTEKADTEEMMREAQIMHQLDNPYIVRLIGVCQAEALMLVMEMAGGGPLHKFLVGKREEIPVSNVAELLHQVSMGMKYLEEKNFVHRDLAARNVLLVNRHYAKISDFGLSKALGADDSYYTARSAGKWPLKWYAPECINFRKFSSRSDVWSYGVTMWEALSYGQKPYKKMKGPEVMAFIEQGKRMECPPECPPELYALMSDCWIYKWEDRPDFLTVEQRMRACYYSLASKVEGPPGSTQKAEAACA
Phosphatidylinositol 4,5-bisphosphate 3-kinase catalytic subunit delta isoform, sequence (O00329 whole entry, canonical isoform): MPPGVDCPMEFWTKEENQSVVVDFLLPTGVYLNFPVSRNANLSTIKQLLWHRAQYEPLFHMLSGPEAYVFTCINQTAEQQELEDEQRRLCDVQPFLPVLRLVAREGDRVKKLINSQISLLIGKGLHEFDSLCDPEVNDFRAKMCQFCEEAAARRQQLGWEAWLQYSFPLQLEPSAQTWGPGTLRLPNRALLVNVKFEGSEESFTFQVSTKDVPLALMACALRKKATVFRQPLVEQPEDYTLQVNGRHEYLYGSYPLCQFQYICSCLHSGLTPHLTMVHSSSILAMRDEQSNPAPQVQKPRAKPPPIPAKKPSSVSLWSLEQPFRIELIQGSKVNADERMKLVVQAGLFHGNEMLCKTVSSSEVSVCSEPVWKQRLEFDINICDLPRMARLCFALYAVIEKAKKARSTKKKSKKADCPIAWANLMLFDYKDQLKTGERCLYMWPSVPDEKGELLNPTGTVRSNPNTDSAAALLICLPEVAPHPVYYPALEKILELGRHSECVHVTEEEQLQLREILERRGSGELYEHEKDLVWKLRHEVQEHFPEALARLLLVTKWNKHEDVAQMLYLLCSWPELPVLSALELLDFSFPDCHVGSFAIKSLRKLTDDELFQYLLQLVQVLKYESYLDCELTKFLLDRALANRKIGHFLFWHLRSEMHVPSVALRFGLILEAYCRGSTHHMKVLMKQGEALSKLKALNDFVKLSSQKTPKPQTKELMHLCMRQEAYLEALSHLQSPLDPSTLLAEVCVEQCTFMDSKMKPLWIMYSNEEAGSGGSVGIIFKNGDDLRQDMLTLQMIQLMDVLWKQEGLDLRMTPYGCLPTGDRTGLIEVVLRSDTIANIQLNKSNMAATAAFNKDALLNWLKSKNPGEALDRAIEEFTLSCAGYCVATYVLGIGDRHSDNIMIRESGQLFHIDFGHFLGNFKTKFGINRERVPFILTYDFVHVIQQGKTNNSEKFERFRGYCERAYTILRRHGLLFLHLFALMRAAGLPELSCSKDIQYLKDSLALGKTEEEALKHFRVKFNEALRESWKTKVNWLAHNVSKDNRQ
Fibroblast growth factor receptor 2 (Homo sapiens), sequence (P21802 22-821 limits assumed): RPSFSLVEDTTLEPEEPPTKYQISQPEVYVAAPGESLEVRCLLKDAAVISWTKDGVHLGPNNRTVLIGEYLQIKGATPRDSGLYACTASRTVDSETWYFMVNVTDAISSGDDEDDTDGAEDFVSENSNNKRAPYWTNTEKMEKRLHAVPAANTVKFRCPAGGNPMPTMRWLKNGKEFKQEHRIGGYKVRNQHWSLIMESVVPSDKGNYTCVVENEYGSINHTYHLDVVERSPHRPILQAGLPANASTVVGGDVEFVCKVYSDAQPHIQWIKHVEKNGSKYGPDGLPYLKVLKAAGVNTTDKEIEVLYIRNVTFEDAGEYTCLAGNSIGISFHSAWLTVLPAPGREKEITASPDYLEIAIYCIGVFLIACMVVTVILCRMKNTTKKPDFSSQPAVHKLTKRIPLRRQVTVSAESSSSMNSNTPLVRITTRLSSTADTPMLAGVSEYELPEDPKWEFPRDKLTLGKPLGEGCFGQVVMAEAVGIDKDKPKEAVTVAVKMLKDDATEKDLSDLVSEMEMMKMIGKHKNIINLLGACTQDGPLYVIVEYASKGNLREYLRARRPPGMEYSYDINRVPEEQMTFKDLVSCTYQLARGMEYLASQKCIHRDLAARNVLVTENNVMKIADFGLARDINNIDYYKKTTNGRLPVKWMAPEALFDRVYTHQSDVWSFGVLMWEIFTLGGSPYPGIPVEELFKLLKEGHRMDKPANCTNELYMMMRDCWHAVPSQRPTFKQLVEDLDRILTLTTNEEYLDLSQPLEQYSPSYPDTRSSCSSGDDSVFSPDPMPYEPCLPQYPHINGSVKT
Fibroblast growth factor receptor 4 (Homo sapiens), sequence (P22455 22-802 limits assumed): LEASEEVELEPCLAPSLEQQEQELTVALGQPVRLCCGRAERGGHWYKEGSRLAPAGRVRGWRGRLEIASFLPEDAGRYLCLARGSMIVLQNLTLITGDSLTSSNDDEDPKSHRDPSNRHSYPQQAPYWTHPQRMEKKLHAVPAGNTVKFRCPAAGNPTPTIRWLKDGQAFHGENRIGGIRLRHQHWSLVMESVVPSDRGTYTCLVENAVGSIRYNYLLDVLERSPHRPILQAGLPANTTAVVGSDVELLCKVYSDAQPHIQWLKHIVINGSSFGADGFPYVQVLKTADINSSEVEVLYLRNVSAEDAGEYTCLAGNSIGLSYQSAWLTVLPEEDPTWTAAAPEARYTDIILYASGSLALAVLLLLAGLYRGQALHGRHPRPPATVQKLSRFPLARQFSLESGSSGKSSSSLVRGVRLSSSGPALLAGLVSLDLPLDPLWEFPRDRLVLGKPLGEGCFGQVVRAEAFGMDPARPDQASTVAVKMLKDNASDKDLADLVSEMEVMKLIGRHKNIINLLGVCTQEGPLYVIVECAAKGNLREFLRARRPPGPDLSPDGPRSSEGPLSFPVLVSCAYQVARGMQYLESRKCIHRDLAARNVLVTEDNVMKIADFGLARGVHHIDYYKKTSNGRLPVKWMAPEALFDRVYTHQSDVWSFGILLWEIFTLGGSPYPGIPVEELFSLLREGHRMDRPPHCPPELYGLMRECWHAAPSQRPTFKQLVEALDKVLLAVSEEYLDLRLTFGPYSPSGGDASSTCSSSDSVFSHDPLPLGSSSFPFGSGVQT
cGMP-dependent protein kinase 1 (Homo sapiens), sequence (Q13976 whole entry): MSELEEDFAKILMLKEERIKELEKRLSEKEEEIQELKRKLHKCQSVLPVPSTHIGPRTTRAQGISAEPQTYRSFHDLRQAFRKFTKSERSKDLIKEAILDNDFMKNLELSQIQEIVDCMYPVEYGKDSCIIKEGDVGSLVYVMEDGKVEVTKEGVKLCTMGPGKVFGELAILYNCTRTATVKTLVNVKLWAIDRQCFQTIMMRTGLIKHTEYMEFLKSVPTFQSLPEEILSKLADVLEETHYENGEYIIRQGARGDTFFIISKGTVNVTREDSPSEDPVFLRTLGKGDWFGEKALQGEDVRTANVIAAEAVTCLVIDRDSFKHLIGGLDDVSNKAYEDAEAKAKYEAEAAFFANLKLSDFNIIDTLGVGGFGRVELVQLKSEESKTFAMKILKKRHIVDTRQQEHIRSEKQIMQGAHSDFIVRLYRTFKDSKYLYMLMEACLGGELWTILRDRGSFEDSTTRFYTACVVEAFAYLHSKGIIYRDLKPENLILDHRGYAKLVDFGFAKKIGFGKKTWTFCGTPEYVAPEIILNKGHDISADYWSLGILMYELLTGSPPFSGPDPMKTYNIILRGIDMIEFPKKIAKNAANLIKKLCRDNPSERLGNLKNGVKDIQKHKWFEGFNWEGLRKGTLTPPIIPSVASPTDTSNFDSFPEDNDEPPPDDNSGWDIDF
Aurora kinase A, sequence (O14965 whole entry): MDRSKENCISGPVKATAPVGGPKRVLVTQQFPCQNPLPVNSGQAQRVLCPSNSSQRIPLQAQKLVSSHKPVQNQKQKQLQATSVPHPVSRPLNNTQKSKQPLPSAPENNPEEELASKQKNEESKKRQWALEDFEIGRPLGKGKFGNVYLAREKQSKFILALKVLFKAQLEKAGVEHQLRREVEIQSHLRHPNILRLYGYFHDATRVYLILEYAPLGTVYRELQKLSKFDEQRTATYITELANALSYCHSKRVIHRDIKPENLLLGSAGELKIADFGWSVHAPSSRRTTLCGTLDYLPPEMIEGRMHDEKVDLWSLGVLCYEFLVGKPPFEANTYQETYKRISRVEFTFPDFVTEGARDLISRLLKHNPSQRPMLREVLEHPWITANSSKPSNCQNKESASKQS

SMILES: CCc1cc(Nc2nccc(-c3c(-c4ccc(OC)c(C(=O)Nc5c(F)cccc5F)c4)nc4ccccn34)n2)c(OC)cc1N1CCC(N2CCN(S(C)(=O)=O)CC2)CC1
- IC50 [1]: > 10 µM
- IC50 [2]: > 10 µM
- inhibition [3]: 21%
- IC50 [4]: > 10 µM
- IC50 [5]: > 30 µM
- IC50 [6]: > 10 µM
- IC50 [7]: > 10 µM
- IC50 [8]: > 10 µM
- IC50 [9]: > 20 µM
- IC50 [10]: > 10 µM
- IC50 [11]: > 30 µM
- Activity [12]: 78%
- IC50 [13]: > 8 µM
- IC50 [14]: 6.3 µM
- inhibition [15]: -10%
- inhibition in vivo at 30 mg/kg [16]: 98%
- IC50 at 72 h [17]: > 20 µM
- inhibition (INH) [18]: 100%
- inhibition [19]: 32%
- inhibition [20]: 21%
- inhibition [21]: inactive
- Activity [22]: Non-Toxic
- inhibition [23]: -8%
- inhibition [24]: Dose-Dependent Effect
- inhibition at 0.3 µM [25]: -8%
